Measured values of several laboratories.
Target: Ephrin type-A receptor 1 (EPHA1, Homo sapiens, UniProt P21709)
One construct used (P21709 1-976): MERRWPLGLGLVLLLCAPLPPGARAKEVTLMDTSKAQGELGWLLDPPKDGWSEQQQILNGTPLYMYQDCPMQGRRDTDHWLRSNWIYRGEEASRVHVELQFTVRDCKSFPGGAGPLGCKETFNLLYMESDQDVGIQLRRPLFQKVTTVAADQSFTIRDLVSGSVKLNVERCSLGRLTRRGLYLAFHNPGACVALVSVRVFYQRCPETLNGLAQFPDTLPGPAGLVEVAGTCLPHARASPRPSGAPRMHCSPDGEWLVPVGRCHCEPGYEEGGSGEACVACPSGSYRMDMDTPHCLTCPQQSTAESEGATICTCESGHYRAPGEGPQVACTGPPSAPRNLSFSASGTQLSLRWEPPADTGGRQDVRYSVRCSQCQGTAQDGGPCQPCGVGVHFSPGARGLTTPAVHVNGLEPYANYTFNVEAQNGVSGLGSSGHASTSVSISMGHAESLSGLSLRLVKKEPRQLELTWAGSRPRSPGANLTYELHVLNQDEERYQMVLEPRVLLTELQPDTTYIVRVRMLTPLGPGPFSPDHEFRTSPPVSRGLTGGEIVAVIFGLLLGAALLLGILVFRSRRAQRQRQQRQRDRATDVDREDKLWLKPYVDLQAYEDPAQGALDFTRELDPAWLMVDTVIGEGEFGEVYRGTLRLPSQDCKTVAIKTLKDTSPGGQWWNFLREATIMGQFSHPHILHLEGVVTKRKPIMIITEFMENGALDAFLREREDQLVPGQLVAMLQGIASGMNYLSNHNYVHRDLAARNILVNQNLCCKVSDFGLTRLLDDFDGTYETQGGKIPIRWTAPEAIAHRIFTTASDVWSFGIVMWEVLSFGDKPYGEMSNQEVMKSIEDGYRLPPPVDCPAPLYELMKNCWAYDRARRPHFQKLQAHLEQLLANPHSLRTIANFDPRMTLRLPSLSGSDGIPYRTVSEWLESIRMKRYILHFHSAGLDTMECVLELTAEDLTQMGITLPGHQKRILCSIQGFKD

Structure (SMILES)	effect on	method	concentration	remaining binding
O=C(NCCCN1CCOCC1)c1ccc(Nc2ncc(Cl)c(-c3ccc(Cl)s3)n2)cc1	binding	competition with immobilised ligand	1 µM	46%
CNC(=O)[C@@H]1CC[C@@H](n2c(-c3ccc4cnccc4c3)nc3ccc(C(=O)NCc4cccc(C(N)=O)c4)cc32)C1	binding	competition with immobilised ligand	1 µM	100%
CCC(=O)N[C@H]1CC[C@@H](C(=O)N(C)c2ccc(-c3nc4ccccc4o3)cc2)C1	cell-free assay	competition with immobilised ligand	1 µM	100%
C[C@H]1CCN(c2nccc(-c3cnn4ncccc34)n2)C1	binding	–	1 µM	84%
O=C(c1ccc(Nc2nccc(-c3cc4ccccc4s3)n2)cc1)N1CCC(N2CCCC2)CC1	binding	competition with immobilised ligand	1 µM	32%
Cc1nccc(COC(=O)N2C[C@@H]3[C@@H](CNC(=O)c4ccc5[nH]nnc5c4)[C@@H]3C2)n1	cell-free assay	competition with immobilised ligand	1 µM	100%
O=C(Nc1c[nH]nc1C(=O)NC1CCNCC1)c1cc(F)cc(F)c1	binding	competition with immobilised ligand	1 µM	100%
CC(C)CC(=O)N1CCc2nc(-c3ccc(Br)cc3)nc(N(C)Cc3ccccc3)c2C1	cell-free assay	competition with immobilised ligand	0.1 µM	100%
COc1ncc2cc3ccccc3nc2c1C#N	cell-free assay	competition with immobilised ligand	5 µM	95%
CN(C)c1nccc(-c2cnn3ncccc23)n1	binding	–	1 µM	46%
CSc1cccnc1N1CCN(Cc2nc3ccccc3[nH]2)CC1	cell-free assay	competition with immobilised ligand	1 µM	100%
CCN1CCN(Cc2ccc(C(=O)Nc3ccc(C)c(Oc4ccc5c(c4)CC(=O)N5)c3)cc2C(F)(F)F)CC1	binding	competition with immobilised ligand	1 µM	77%
COc1ccnn2ncc(-c3ccnc(N(C)C)n3)c12	binding	–	1 µM	100%
C=CC(=O)N1CCC(C(=O)NCC(=O)N2CCN(c3nc(-c4cnc(N)nc4C(F)F)nc(N4CCOCC4)n3)CC2)CC1	binding	competition with immobilised ligand	1 µM	100%
CN(CCCC(F)(F)F)c1nccc(-c2cnn3ncccc23)n1	binding	–	1 µM	76%
CNCc1ccccc1-c1csc([C@@H](C)Nc2nc(C)nc3cc(OC)c(OC)cc23)c1	cell-free assay	competition with immobilised ligand	1 µM	79%
c1cnn2ncc(-c3ccnc(N4CCC45COC5)n3)c2c1	binding	–	1 µM	89%
Cc1cnc(Nc2ccc(C(=O)N3CCC(N4CCCC4)CC3)cc2)nc1-c1cc2ccccc2s1	binding	competition with immobilised ligand	1 µM	3.9%
CC(=O)N1CCC(c2ccc(C(=O)NC(=N)N)cc2C(F)(F)F)CC1	cell-free assay	competition with immobilised ligand	1 µM	100%
N[C@@H]1CCN(c2nccc(-c3cnn4ncccc34)n2)C1	binding	–	1 µM	100%
